Compound activity deposited in PubChem by The Scripps Research Institute Molecular Screening Center.
A selection: hits, their analogues and other compounds. The true share with any hit is near 3.1%.
LEDGF integ inh = blocks HIV-1 LEDGF/p75-dependent DNA integration. AID 743269. TR-FRET IN-LEDGF/p75 DNA integration, Eu/Cy5. inhibition, % at 3.7 µM. 0.64% of 370,000 active;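 active = inhibition above the screen-wide mean plus 3 SD, cut at about 13% in these data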;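 note: signal is the Cy5 over europium emission ratio at 671 and 618 nm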
UHRF1 binding = blocks human UHRF1 binding to methylated DNA. Q96T88. UHRF1 binding to methylated oligo, TR-FRET. inhibition, % at 4.4 µM. 0.75% of 370,000 active; in the data active = inhibition above about 21%;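 note: UHRF1 SRA domain binding a hemimethylated CpG hairpin DNA probe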
RBBP9 inhibitor = inhibitors of human serine hydrolase RBBP9 | O75884 | inhibition, % at 7.94 µM | 0.2% of 220,000 active | recombinant RBBP9, FP-Rh probe fluorescence polarization;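 active = inhibition above the campaign mean of all tested compounds plus 3 SD, cut at about 14% in these data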
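Controls: DMSO-treated enzyme wells and wells lacking RBBP9 | Material: RBBP9 protein | Technique: Fluorescence polarization | Replication: Single well per compound, no replicates | Buffer or medium: Tris-NaCl-Pluronic buffer, pH 8.0 | Timing: 30 min compound preincubation, 45 min probe labeling, 25 °C | Read-out basis: Percent inhibition from mP, scaled between DMSO and no-protein wells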
PRMT1 inh = PRMT1 (human) inhibition, primary screen. Q99873. recombinant PRMT1, activity-based probe fluorescence polarization. inhibition, % at 2.79 µM. 1.3% of 370,000 active. AID 652257;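 active = inhibition above about 21% made by adding two undisclosed values, limit read from the data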
ABHD5 PLIN5 PPI = ABHD5-PLIN5 protein interaction inhibition; Q00G26+Q8WTS1; Split G. princeps luciferase complementation, luminescence, 4 h; inhibition, % at 4 µM; 0.78% of 360,000 active; AID 602281;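 active = inhibition above the mean inhibition across every tested compound plus 3 SD, cut at about 22% in these data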
Target sequence (Q00G26 whole entry, looked up): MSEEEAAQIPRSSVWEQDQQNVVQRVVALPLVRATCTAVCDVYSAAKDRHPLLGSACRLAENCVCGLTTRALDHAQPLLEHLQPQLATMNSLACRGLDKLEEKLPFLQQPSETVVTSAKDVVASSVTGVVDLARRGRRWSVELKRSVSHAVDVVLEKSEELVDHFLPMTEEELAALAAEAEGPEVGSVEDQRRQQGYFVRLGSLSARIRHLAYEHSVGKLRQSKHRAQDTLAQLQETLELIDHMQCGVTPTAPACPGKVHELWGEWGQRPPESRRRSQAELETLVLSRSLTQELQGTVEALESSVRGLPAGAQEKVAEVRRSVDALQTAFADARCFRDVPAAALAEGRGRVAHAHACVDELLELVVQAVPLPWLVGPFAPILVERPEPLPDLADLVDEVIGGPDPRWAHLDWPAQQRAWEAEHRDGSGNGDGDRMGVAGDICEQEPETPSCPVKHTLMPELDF
Target sequence (Q8WTS1 whole entry, looked up): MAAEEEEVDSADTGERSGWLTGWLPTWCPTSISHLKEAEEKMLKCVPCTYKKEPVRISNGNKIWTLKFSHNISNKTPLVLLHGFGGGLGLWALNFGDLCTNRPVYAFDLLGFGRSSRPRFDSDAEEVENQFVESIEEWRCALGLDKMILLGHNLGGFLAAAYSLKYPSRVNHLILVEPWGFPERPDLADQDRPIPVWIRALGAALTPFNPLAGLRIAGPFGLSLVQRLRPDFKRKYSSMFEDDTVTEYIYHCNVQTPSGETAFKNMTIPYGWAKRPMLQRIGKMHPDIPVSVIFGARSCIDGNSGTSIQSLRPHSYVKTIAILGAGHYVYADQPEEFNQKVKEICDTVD
MBD2 inh = MBD2-methylated oligo binding inhibition; 0.31% of 370,000 active; TR-FRET, MBD2 binding to methylated oligonucleotide; AID 686964; Q9UBB5; inhibition, % at 4.4 µM; in the data active = inhibition above about 13%
PRMT1 inh conf = PRMT1 (human) inhibition, FP confirmation; shares compounds with PRMT1 inh; 42% of 3,300 active; inhibition, % at 2.79 µM; recombinant His-PRMT1, activity-based probe fluorescence polarization;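 active = mean inhibition across replicates above the hit cutoff derived for the earlier primary screen, cut at about 22% in these data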
Hits are given with their value; 0 = inactive; - = not tested or not shown; + = active, no number.

SMILES	LEDGF integ inh	UHRF1 binding	RBBP9 inhibitor	PRMT1 inh	ABHD5 PLIN5 PPI	MBD2 inh	PRMT1 inh conf
O=C1Cc2ccccc2C(=O)N1Nc1ccccc1	0	0	-	0	0	0	-
Cc1cccc2nc(CSc3nc4cc([N+](=O)[O-])ccc4s3)cn12	0	0	0	53	0	0	0
O=c1[nH][nH]c2c1[C@@H](c1ccc(F)cc1)O[C@H](C1CCCCC1)C2	0	0	-	0	0	0	-
O=C1OC(Nc2ncccn2)c2ccccc21 (stereo not drawn)	0	0	0	0	0	0	-
COCCCNC(=O)C[C@@H]1C(=O)N(CCc2ccc(Cl)cc2)C2=CCCCC[C@]21C(=O)OC	0	0	-	0	-	0	-
O=C(CC(Nc1ccc(F)cc1)C(=O)OCC(=O)c1cccs1)c1ccccc1 (stereo not drawn)	0	0	0	29	0	0	0
CN1CCc2c(sc3c2C(=O)NC(c2cn(Cc4ccccc4)c4ccccc24)N3)C1 (stereo not drawn)	0	0	0	0	0	0	-
COc1ccc(C(C)=O)cc1COC(=O)C1CCN(C(=O)c2ccc(Cl)cc2)CC1	0	0	-	+	0	0	0
CCOc1ccc(CCNC(=O)c2ccc3[nH]ccc3c2)cc1OCC	0	0	-	0	-	0	-
COc1ccc(N2CCCC2)c(NC(=O)c2ccc([N+](=O)[O-])o2)c1	0	0	-	38.6	0	0	0
COCCNC(=O)C1CCCN(C(=O)c2csc3ccccc23)CC1 (stereo not drawn)	0	0	-	0	0	0	-
C[C@H]1CN(S(=O)(=O)C(C)(C)C)[C@@H](CCO)/C1=C\CCO	0	0	-	0	-	0	-
O=C(/C=C/c1ccccc1)CCN1CCOCC1	0	0	-	27.1	0	0	58.0
Cc1cc(Br)cn2c(Cc3cccc(F)c3)c(-c3ccco3)nc12	0	0	-	35	-	0	30
CC(C)(C)c1ccc(/C=N/N2C(=O)CSC2=S)cc1	0	0	-	0	0	0	-
c1nc(NCC2CC2)c2cc(-c3ccc4c(c3)OCO4)ccc2n1	0	0	-	0	-	0	-
COP(N)(=O)C(CC(C)C)NC(=O)OCc1ccccc1 (stereo not drawn)	0	0	-	0	-	0	-
Cc1nc2sc(C(c3ccco3)N3CC(C)OC(C)C3)c(O)n2n1 (stereo not drawn)	0	0	0	29	0	0	0
S=C(Nc1ccccc1Cl)OCCN1CCCC12CCC(c1ccccc1)CC2 (stereo not drawn)	0	0	-	57	-	0	41
NC(=O)c1c(N)sc2c1CCCC2	0	0	0	41	0	0	29
Cc1ccnc(SCc2cc(=O)c(OC(=O)c3ccc(C)c([N+](=O)[O-])c3)co2)n1	0	0	-	0	-	0	-
C=CCSC1=C(C#N)C(c2ccccc2Cl)CC(=O)N1 (stereo not drawn)	0	0	0	45.5	0	0	0
Nn1c(SCC(=O)Nc2cc(C(F)(F)F)ccc2Cl)nnc1-c1n[nH]c2c1CCC2	0	0	-	0	-	0	-
CCN1CC=C2C(C1)C(c1ccc(Cl)s1)C(C#N)=C(N)C2(C#N)C#N (stereo not drawn)	0	0	0	30.3	0	0	36.3
CC1(C)CC(=O)N(CC(=O)N2CCN(c3cccc(Cl)c3Cl)CC2)c2ccccc2S1(=O)=O	0	0	-	0	-	0	-
SMILES	LEDGF integ inh	UHRF1 binding	RBBP9 inhibitor	PRMT1 inh	ABHD5 PLIN5 PPI	MBD2 inh	PRMT1 inh conf
COc1ccc(N2C(=O)CC(Sc3n[nH]c(-c4ccccc4)n3)C2=O)cc1 (stereo not drawn)	0	0	0	30	0	0	75
CCCC[n+]1c(C)sc2ccc(C)cc21	0	0	0	42.2	0	0	0
S=c1[nH]nc(-c2cc(-c3ccccc3)n[nH]2)n1N=Cc1c[nH]c2ccccc12	0	0	-	32	-	0	24
c1ccc(Nc2nnc(-c3ccc4c(c3)OCO4)o2)cc1	0	0	-	0	-	0	-
O=C(CSc1nc2cc(S(=O)(=O)N3CCOCC3)ccc2o1)Nc1c(F)cccc1F	0	0	0	54.5	0	0	47.0
Cc1ccc(OCCNC(=O)[C@@H](Cc2ccccc2)NC(=O)[C@H]2O[C@@H](n3ccc(=O)[nH]c3=O)[C@H](O)[C@@H]2O)cc1C	0	0	-	0	-	0	-
CC1=C(SCCC#N)S/C(=C2\SC(C)=C(SCCC#N)S2)S1	0	0	0	71.2	0	0	47.4
CC(C)(C)OC(=O)NCC12C=CC(O1)C1C(=O)N(Cc3ccccc3)C(=O)C12 (stereo not drawn)	0	0	0	47	0	0	0
CCOC(=O)[C@]12CCCCC/C=C\1N(Cc1ccc(OC)cc1)C(=O)[C@H]2CC(=O)NCc1cccs1	0	0	-	0	-	0	-
COc1ccc(Cn2cc(COC(=O)NCCc3c[nH]c4ccccc34)nn2)cc1	0	0	-	0	-	0	-
O=C(c1ccccc1Oc1ccccc1)N1CCC(Oc2cccnc2)CC1	0	0	-	0	-	0	-
O=c1[nH]cnc2c1ncn2[C@@H]1C[C@@H](O)[C@H](CO)O1	0	0	-	0	0	0	-
O=C(c1cn(-c2ccccc2)nc1-c1cccs1)N1CCOCC1	0	0	0	0	0	0	-
CC(C)N1CCc2c(sc(NC(=O)C(F)F)c2-c2nc3ccccc3s2)C1	0	0	-	28.9	-	0	0
Cc1cc(-n2c(C)cc(C(=O)CSc3ccccn3)c2C)no1	0	0	-	26	0	0	0
O=C1CCNc2ccc(-c3ccccc3)cc21	0	0	0	74.9	0	0	79.2
CCOc1ccc(S(=O)(=O)Nc2ncn[nH]2)cc1	0	0	-	0	0	0	-
Cc1ccc(N2C(=O)/C(=C/c3cccnc3)SC2=S)cc1	0	0	0	0	0	0	-
CC1CCN(c2ccc(C(=O)O)cc2NS(=O)(=O)c2ccccc2[N+](=O)[O-])CC1	0	0	-	0	-	0	-
